Thrombin inh = thrombin (human) inhibition; 220,000 compounds, 0.26% hits; inhibition, % at 5 µM; P00734; alpha-thrombin, Boc-VPR-AMC fluorogenic substrate cleavage;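 active = inhibition at or above 40%; inactive = inhibition below 40%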;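 note: 0% = enzyme with no compound and 100% = wells without enzyme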
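Test system: human alpha-thrombin protein / Dosing: one concentration per compound, 5 µM, with 0.2% DMSO / Medium: pH 7.5 Tris-saline with Tween 20 / Benchmarks: no-compound enzyme wells and no-enzyme blanks / Read-out basis: percent inhibition of thrombin substrate cleavage / Timing: reaction at room temperature / Measured by: fluorescence, ex 355 nm, em 460 nm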
FXIa inh 1536 = inhibitors of human coagulation factor XIa; P03951; purified FXIa, Boc-Glu-Ala-Arg-AMC fluorogenic substrate; inhibition, % at 5 µM; 220,000 compounds, 0.14% hits;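 active = inhibition of at least 40%; inactive = inhibition below 40%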;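 note: fluorescence of freed AMC excited at 355 nm; 0% = enzyme without compound and 100% = no enzyme blank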
FXIIa inh 1536 = inhibitors of human coagulation factor XIIa; purified FXIIa, Boc-QGR-AMC fluorogenic substrate, 2 h; inhibition, % at 5 µM; 220,000 compounds, 0.3% hits; in the data active = inhibition above about 40%;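 note: 0% = enzyme with no compound and 100% = blank without enzyme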
AHR act = activators of human aryl hydrocarbon receptor; P35869; AHR-responsive luciferase reporter cells, luminescence; activation, % at 5 µM; 320,000 compounds, 2.5% hits; AID 2796; in the data active = activation above about 47%;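 note: 0% = vehicle wells and 100% = reference agonist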
Target sequence (P35869 whole entry, looked up): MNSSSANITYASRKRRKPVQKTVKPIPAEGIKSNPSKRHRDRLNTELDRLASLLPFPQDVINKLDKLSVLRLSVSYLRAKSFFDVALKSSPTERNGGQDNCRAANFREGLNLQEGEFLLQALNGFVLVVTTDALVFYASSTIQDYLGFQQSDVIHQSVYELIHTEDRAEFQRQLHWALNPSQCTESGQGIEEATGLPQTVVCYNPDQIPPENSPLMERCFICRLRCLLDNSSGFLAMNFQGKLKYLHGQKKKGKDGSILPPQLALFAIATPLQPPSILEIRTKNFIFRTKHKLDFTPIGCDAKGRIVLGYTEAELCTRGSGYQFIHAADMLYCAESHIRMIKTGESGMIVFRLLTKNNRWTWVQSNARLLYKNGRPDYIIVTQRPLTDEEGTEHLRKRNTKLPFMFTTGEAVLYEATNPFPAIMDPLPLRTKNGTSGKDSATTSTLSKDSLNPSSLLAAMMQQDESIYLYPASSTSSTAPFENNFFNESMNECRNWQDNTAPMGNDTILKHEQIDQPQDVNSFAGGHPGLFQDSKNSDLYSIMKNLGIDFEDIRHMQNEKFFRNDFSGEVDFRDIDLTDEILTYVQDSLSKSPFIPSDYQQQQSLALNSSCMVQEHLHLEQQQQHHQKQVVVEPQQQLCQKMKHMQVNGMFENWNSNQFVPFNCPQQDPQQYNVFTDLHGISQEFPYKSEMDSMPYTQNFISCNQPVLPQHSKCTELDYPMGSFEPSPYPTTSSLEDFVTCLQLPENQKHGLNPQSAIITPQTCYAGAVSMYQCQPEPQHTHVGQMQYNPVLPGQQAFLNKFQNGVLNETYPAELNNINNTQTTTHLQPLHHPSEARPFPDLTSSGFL
KLK5 inh = blocks human kallikrein 5 protease activity. Q9Y337. inhibition, % at 5 µM. 210,000 compounds, 0.59% hits. recombinant hK5, fluorogenic AMC substrate cleavage;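 active = inhibition of 40% or more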;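 note: 0% = enzyme controls without compound and 100% = no-enzyme blanks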
STAT3 activator = activators of IL-6 induced STAT3 signaling; U3A cells, IL-6 STAT3-luciferase reporter, luminescence; 100% = signal with IL-6 EC80 alone; activation (% of control), % at 5.6 µM; 190,000 compounds, 0.91% hits;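 active = activation above the screen-wide mean of compound activation plus 3 SD, cut at about 130% in these data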;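 note: 0% = background luminescence of wells with medium and substrate only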
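Material: STAT1-lacking human U3A cells, STAT3 luciferase reporter | Benchmarks: IL-6-only wells as 100% reference | Probe or stimulus: IL-6 (33 ng/mL) | Timing: Compound 1 h, then IL-6 6 h at 37 °C | Detection: Luminescence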
AHR act cf = human AHR activation, confirmation; shares compounds with AHR act; 2,300 compounds, 87% hits; activation, % at 9 µM; human cells, AHR-responsive luciferase reporter, luminescence; AID 2845; in the data active = activation above about 49%;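 note: HepG2 hepatoma cells carrying a DRE-driven firefly luciferase reporter; 0% = vehicle wells and 100% = reference agonist wells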
PXR counter = counter-screen for AHR activators: human PXR activators. shares compounds with AHR act. cell-based PXR reporter, luciferase luminescence. activation, % at 11.6 µM. 2,300 compounds, 88% hits; in the data active = activation above about 11%;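 note: human hepatoma DPX-2 cells expressing full-length human PXR; 0% = DMSO and 100% = reference agonist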
An asterisk follows results filed as active; . = no result shown. In the library only some 3.5% were active in any assay of this set; here they are far more common.

SMILES | Thrombin inh | FXIa inh 1536 | FXIIa inh 1536 | AHR act | KLK5 inh | STAT3 activator | AHR act cf | PXR counter
O=C1c2ccccc2C(=O)N1CCc1ccccn1 | -1 | 9 | 11 | 99* | -12 | 108 | 100* | 10*
CC1=NN(C(N)=S)C(=O)C1N=Nc1cccc(Cl)c1C (stereo unspecified) | . | . | . | 138* | . | . | 139* | 16*
CC(C)(C)CNC(=O)c1cccc2c1C(=O)c1ccc(-c3cc4ccccc4o3)cc1S2(=O)=O | . | . | . | 5 | . | . | . | .
COc1cccc(C(=O)COC(=O)CCC(=O)c2ccccc2)c1 | . | . | . | 1 | . | . | . | .
Cc1c(-c2ccn[nH]2)cc(NC(=O)c2ccc(Cl)cc2)c(=O)n1N | -12 | -4 | 5 | 86* | -3 | 91 | 105* | .
Cc1[nH]n(-c2ccccc2)c(=O)c1N=Nc1ccc(C(N)=O)cc1 | . | . | . | 7 | . | . | . | .
[O-][n+]1c2ccccc2c2n1CCN1CCOC21c1ccc(Cl)cc1 (stereo unspecified) | . | . | . | 80* | . | . | 118* | 65*
C=C(C)CNC(=S)N/N=C\c1ccc2c(c1)OCO2 | . | . | . | 82* | . | . | 64* | 67*
COCCn1c(SCC(=O)NCCc2ccccc2)nc2c([nH]c3ccccc32)c1=O | . | . | . | 120* | . | . | 72* | 205*
O=C(NCCCN1CCCC1)c1ccc(CS(=O)(=O)c2ccc(Br)cc2)o1 | 26 | -2 | 14 | -2 | -1 | 104 | . | .
O=C(N/N=C/c1cn(Cc2ccccc2)c2ccccc12)c1cccnc1 | -4 | -1 | 6 | 86* | -4 | 73 | -9 | -3
COc1ccc(CN(C)CC(=O)N2CCc3ccccc3C2)cc1 | . | . | . | 1 | . | . | . | .
c1ccc2oc(C3=NNC(=NC4CC4)SC3)cc2c1 | 0 | 8 | 11 | 137* | -21 | 51 | 1 | 16*
COc1ccc(C(=O)N/N=C/c2ccc3cccc(OCc4ccccc4)c3n2)cc1 | -10 | 4 | -5 | 81* | -5 | 107 | 81* | 22*
CCOc1ccc(C(=O)Nc2cc(C)on2)cc1 | -5 | -7 | 8 | 8 | -8 | 66 | . | .
O=C(O)c1ccc(N/N=C/c2cc3ccccc3nc2Cl)cc1 | 0 | 3 | 1 | 28 | 2 | . | . | .
Brc1cccc(-c2nnc(SCc3nc4ccccc4[nH]3)o2)c1 | 3 | 6 | 17 | 92* | -19 | 93 | 42 | 29*
Oc1ccccc1-c1cc(-c2ccccc2Cl)[nH]n1 | -4 | -3 | 6 | 96* | 20 | 93 | 115* | 18*
CCC(=O)Nc1cccc(-c2csc(-c3ccccc3)n2)c1 | 0 | 6 | 15 | 105* | -11 | 95 | 85* | 21*
CC(OC(=O)c1cc(=O)[nH]c2ccccc12)C(=O)N1C(C)CCCC1C (stereo unspecified) | . | . | . | 3 | . | . | . | .
COc1cc(Nc2ccc(S(N)(=O)=O)cc2)c([N+](=O)[O-])nc1[N+](=O)[O-] | . | . | . | -1 | . | . | . | .
Cc1ccc(C(=O)CSc2n[nH]c(C)n2)cc1 | -12 | 0 | -12 | 2 | 2 | 100 | . | .
Clc1ccc(C2=NN=C3COc4ccccc4N3C2)cc1 | -7 | -10 | -2 | 88* | -10 | 103 | 118* | 24*
Cc1nn(-c2ccccc2)c(C)c1/C=N/Nc1nc2ccccc2[nH]1 | 1 | 21 | 22 | 181* | -13 | 88 | 34 | 26*
O=C(O)C1Cc2c([nH]c3ccccc23)C(c2ccc3c(c2)OCO3)N1 (stereo unspecified) | 4 | 4 | 15 | 90* | -12 | 105 | 73* | 12*
SMILES | Thrombin inh | FXIa inh 1536 | FXIIa inh 1536 | AHR act | KLK5 inh | STAT3 activator | AHR act cf | PXR counter
CC(C)(C)n1ncc2c(=O)n(Cc3cccc(Cn4cnc5c(cnn5C(C)(C)C)c4=O)c3F)cnc21 | . | . | . | -2 | . | . | . | .
CCOc1ccccc1NC(=O)NCCCCc1ccccc1 | . | . | . | 16 | . | . | . | .
O=C1C(=O)N(CCN2CCOCC2)C(c2ccccc2F)/C1=C(\O)c1ccc(S(=O)(=O)N2CCOCC2)cc1 (stereo unspecified) | . | . | . | 1 | . | . | . | .
CCc1ccc(/C=c2\s/c(=C\C(=O)C(C)(C)C)[nH]c2=O)cc1 | 3 | 0 | 12 | 27 | 4 | 93 | . | .
O=C(Nc1ccccc1F)C1COc2ccccc2O1 (stereo unspecified) | . | . | . | 1 | . | . | . | .
Cc1cc(Br)ccc1NC(=O)CN(C)C(=O)c1cc([N+](=O)[O-])ccc1N1CCOCC1 | . | . | . | 92* | . | . | 84* | 53*
O=C(CN(c1ccc(F)cc1)S(=O)(=O)c1ccc2c(c1)OCCO2)Nc1ccc2c(c1)OCO2 | 0 | 0 | 6 | 101* | -10 | 107 | 52* | 72*
Cc1ccc(C)c(NC(=S)c2ccccn2)c1 | 1 | -8 | 3 | 118* | -24 | 109 | 106* | 26*
O=C(Cn1ccc(NC(=O)OCc2ccccc2)nc1=O)NCCCn1ccnc1 | . | . | . | -3 | . | . | . | .
O=C(Nc1ccccc1N1CCCCC1)c1ccc(-c2cccc(Cl)c2)o1 | -6 | -4 | 4 | 13 | -25 | 122 | . | .
C=CCNc1nc(N)c([N+](=O)[O-])c(Nc2cccc(Cl)c2)n1 | . | . | . | 89* | . | . | 132* | 13*
O=C(CC1Nc2cccc3cccc(c23)NC1=O)Nc1ccccc1 (stereo unspecified) | -9 | 3 | 5 | 136* | -10 | 106 | 99* | 79*
O=C(NN=C1CCCCC1)c1cc(-c2ccccc2)n[nH]1 | 2 | 7 | 10 | 121* | 0 | 98 | 44 | 17*
CCN(CC)C(=O)/C(=C/c1cn(S(=O)(=O)N(C)C)c2ccccc12)NC(=O)c1ccc(OC)cc1 | 7 | 3 | 12 | 1 | . | 110 | . | .
Cc1oc2cc(OC(=O)c3ccco3)ccc2c(=O)c1-c1nc2ccccc2n1C | 3 | 19 | 13 | 106* | 8 | 99 | 2 | 20*
O=C(CSCC(=O)Nc1nc(-c2ccc3c(c2)OCO3)cs1)Nc1nccs1 | -3 | 2 | 6 | 100* | 6 | . | 63* | 27*
ClCc1csc(N/N=C/c2cccs2)n1 | 2 | 2 | 11 | 14 | 7 | . | . | .
C/C(CC(=O)Nc1cc(Cl)ccc1Cl)=N\NC(N)=S | -3 | 6 | 13 | 84* | -2 | 109 | 2 | 14*
Cc1cccc(C(=O)N=c2sccn2C)c1[N+](=O)[O-] | . | . | . | 99* | . | . | 82* | 142*
CCc1ccc(/C([O-])=C(/C(=S)NCCN2CCOCC2)[n+]2ccccc2)cc1 | -3 | 6 | 7 | 3 | -8 | 94 | . | .
Nc1nc2ccccc2n1/N=C/c1ccc([N+](=O)[O-])s1 | 1 | 1 | 9 | 128* | -8 | 77 | 79* | 11*
CCCCOC(=O)Nc1nnc(-c2ccccc2OC)s1 | -8 | -18 | -16 | 26 | -23 | 101 | . | .
CSc1ccccc1C(=O)Nc1cccc(C(C)O)c1 (stereo unspecified) | 0 | 19 | 28 | -1 | -3 | 104 | . | .
Cc1ccc(OC(F)F)c(NC(=O)Nc2ccc3c(c2)OCO3)c1 | . | . | . | 82* | . | . | 75* | 47*
Fc1ccc(-c2nc3c(-c4ccccc4)cnn3cc2CCN2CCOCC2)cc1 | -1 | 6 | 10 | 28 | . | 114 | . | .
O=C1c2ccccc2C(O)(c2ncc[nH]2)N1CCc1ccccc1 (stereo unspecified) | 5 | 2 | 10 | 98* | 2 | 105 | 105* | 24*
